Publication PMC7717452 (Journal of Enzyme Inhibition and Medicinal Chemistry, 2020)
Like-named read-outs stand apart in the source and are kept apart here.

What was measured:
[1] = molecular target: T1, LiTryS (Leishmania infantum trypanothione synthetase) (Leishmania infantum, UniProt A4I2Z3); experiment: TryS activity end-point assay; assay type: biochemical; conditions: for IC50: ± 2σ, ∼30 assumed for 50 ± 5% inhibition at 30 µM; for % TryS inhibition at 30 µM, LiTryS: NA = not active (enzyme activity > 95%)
T1 sequence (A4I2Z3 1-652): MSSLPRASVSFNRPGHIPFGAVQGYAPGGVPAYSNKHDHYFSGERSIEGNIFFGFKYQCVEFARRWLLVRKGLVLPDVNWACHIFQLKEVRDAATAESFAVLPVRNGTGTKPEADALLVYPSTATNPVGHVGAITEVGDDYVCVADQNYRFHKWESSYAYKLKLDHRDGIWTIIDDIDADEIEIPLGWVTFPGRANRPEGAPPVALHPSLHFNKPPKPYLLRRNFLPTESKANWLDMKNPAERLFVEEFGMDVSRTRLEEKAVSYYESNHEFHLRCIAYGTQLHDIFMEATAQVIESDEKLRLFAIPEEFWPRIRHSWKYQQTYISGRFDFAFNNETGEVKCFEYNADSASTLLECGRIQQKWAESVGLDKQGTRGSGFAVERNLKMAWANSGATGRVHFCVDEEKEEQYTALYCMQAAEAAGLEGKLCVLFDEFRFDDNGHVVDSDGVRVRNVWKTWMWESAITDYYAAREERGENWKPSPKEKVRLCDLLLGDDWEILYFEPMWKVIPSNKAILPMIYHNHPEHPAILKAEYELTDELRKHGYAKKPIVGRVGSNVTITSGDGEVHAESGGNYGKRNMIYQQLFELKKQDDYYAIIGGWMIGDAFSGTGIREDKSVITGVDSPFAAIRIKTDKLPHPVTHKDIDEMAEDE
Method in brief: (§1)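 Recombinant TryS end-point assay in 100 mM HEPES pH 7.4 with 5 mM DTT, 10 mM MgSO4 and 0.5 mM EDTA. ATP was 150 µM and spermidine 2 mM. GSH was 0.25 mM for LiTryS, 0.05 mM for TbTryS and 0.57 mM for TcTryS. Enzyme started the reaction and BIOMOL Green stopped it after 15 min. A650 was read after 20 min at room temperature. Values were corrected with no-enzyme blanks and for compound interference with phosphate. At least quadruplicates; IC50 is given ± 2σn-1.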

[2] = molecular target: T2, TbTryS (Trypanosoma brucei brucei, UniProt Q8IEX1); experiment: TryS activity end-point assay; assay type: biochemical; conditions: IC50 value, TbTryS, ± 2σ; ~30 assumed for 50 ± 5% inhibition at 30 µM
T2 sequence (Q8IEX1 1-627): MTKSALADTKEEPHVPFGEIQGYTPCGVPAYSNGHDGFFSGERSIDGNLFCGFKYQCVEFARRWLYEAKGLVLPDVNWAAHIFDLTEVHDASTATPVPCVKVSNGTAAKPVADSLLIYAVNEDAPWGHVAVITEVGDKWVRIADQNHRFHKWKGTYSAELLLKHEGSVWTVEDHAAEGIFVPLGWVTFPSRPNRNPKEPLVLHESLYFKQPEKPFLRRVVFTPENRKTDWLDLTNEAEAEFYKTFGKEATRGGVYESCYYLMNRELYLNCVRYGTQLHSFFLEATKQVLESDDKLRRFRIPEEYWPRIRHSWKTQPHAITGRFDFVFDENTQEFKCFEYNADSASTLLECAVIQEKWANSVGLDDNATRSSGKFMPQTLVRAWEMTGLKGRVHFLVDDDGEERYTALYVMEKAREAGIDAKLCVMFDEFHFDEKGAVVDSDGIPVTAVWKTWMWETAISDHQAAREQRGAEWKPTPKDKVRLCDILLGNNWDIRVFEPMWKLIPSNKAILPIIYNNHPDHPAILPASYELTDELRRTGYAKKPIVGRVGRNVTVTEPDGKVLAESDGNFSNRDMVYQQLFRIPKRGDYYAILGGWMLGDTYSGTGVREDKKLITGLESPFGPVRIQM
Method in brief: as §1

[3] = test system: L. braziliensis amastigotes; experiment: Macrophage infection assay, L. braziliensis amastigotes; assay type: cell-based, Leishmania braziliensis; conditions: for activity at 10 µM: Leishmania braziliensis, Macrophage, read-out: % infection by L. braziliensis at 10 µM
Method in brief: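 J774 macrophages were plated on coverslips at 1 × 10^5 cells/mL in DMEM with 1% FBS. They were infected with stationary-phase L. braziliensis promastigotes (MHOM/BR/01/BA788; 1:20) for 2 h at room temperature, then 22 h at 35 °C. After washing, cells got test compound (5 or 10 µM, or 10–0.01 µM) in 1% DMSO for 24 h at 37 °C and 5% CO2. Cells were EtOH-fixed and DAPI-stained, and 100–200 macrophages were imaged. % infected cells is relative to DMSO.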

[4] = Cytotoxicity assay; assay type: cell-based, mouse; conditions: mouse, J774 macrophages (ATCC TIB67), non-infected
Method in brief: (§2)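 J774 mouse macrophages were grown in DMEM with 10% FBS and penicillin/streptomycin at 37 °C in humidified 5% CO2. Cells were seeded at 6 × 10^4 cells/mL and exposed the next day for 24 h to test compound at 100 to 0.001 µM (200 µM for one compound). The WST-1 signal was read at A450. % cytotoxicity was calculated against DMSO-treated and untreated cells, and CC50 is given ± σn–1.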

[5] = test system: Mouse macrophages from the cell line J774; experiment: Cytotoxicity assay; assay type: cell-based; conditions: 24 h, non-infected J774
Method in brief: as §2

SMILES | IC50 ([1]; IC50 value, LiTryS) | activity at 10 µM ([3]; 24 h) | cytotoxicity at 24 h, 100 µM [4] | also measured
CN1CCN(CCNC(=O)CN2C(=O)Cc3c([nH]c4ccc(Br)cc34)-c3ccc(Cl)cc32)CC1 [Compound 33] | 1100 ± 300 nM |  |  | 
O=C(CN1C(=O)Cc2c([nH]c3ccc(Br)cc23)-c2ccc(Cl)cc21)NCCO [Compound 13] | 2300 ± 300 nM |  |  | 
O=C(CN1C(=O)Cc2c([nH]c3ccc(Br)cc23)-c2ccc(Cl)cc21)Nc1ccccc1 [Compound 19] | ~30000 nM |  |  | IC50 [2]: 30000 nM
COC(=O)CN1C(=O)Cc2c([nH]c3ccc(Br)cc23)-c2ccc(Cl)cc21 [Compound 4] | 3000 ± 700 nM |  |  | 
CNC(=O)CN1C(=O)Cc2c([nH]c3ccc(Br)cc23)-c2ccc(Cl)cc21 [Compound 9] | 800 ± 100 nM | 107 ± 2% | 93 ± 4% | 
O=C(CN1C(=O)Cc2c([nH]c3ccc(Br)cc23)-c2ccc(Cl)cc21)N1CCCCC1 [Compound 24, 9-Bromo-3-chloro-5-[2-oxo-2-(piperidin-1-yl)ethyl]-7,12-dihydrobenzo[2,3]azepino-[4,5-b]indol-6(5H)-one] |  |  |  | % TryS inhibition at 30 µM, LiTryS [1]: 38.6 ± 1.3%
CC(C)(C)NC(=O)CN1C(=O)Cc2c([nH]c3ccc(Br)cc23)-c2ccc(Cl)cc21 [Compound 15] | 2300 ± 400 nM | 104 ± 1% | 48 ± 8% | 
O=C(CN1C(=O)Cc2c([nH]c3ccc(Br)cc23)-c2ccc(Cl)cc21)NCCN1CCNCC1 [Compound 32] | 600 ± 100 nM | 139 ± 2% | 24 ± 3% | 
O=C(O)CN1C(=O)Cc2c([nH]c3ccc(Br)cc23)-c2ccc(Cl)cc21 [Compound 3] |  |  |  | % TryS inhibition at 30 µM, LiTryS [1]: inactive
NCCNC(=O)CN1C(=O)Cc2c([nH]c3ccc(Br)cc23)-c2ccc(Cl)cc21 [Compound 27] |  | 68 ± 1% | 36 ± 1% | 
NC(=O)CN1C(=O)Cc2c([nH]c3ccc(Br)cc23)-c2ccc(Cl)cc21 [Compound 7] | 5100 ± 500 nM |  |  | 
O=C(CN1C(=O)Cc2c([nH]c3ccc(Br)cc23)-c2ccc(Cl)cc21)N1CCOCC1 [Compound 26] | 2800 ± 700 nM | 29 ± 3% |  | SI, L. braziliensis amastigotes ([3]; selectivity index, macrophage CC50 and amastigote EC50): 6; CC50 ([5]; read-out: CC50, macrophages): 10200 ± 200 nM
O=C(CN1C(=O)Cc2c([nH]c3ccc(Br)cc23)-c2ccc(Cl)cc21)Nc1ncco1 [Compound 18] |  |  |  | IC50 ([1]; read-out: IC50 value, LiTryS): 20100 ± 1500 nM
CN(C)C(=O)CN1C(=O)Cc2c([nH]c3ccc(Br)cc23)-c2ccc(Cl)cc21 [Compound 10] | 500 nM |  | 21 ± 1% | % infection by L. braziliensis at 5 µM ([3]; 5 µM, 24 h, relative to infected non-treated macrophages): 72 ± 4 at 5 µM %
CC(C)(C)OC(=O)CN1C(=O)Cc2c([nH]c3ccc(Br)cc23)-c2ccc(Cl)cc21 [Compound 6] |  |  |  | % infection by L. braziliensis at 10 µM ([3]; 10 µM, 24 h, relative to infected non-treated macrophages): 89 ± 13%; IC50 ([1]; read-out: IC50 value, LiTryS): 2400 ± 300 nM; % cytotoxicity at 100 µM, macrophages ([5]; 100 µM): 64 ± 0%
CC(C)(C)OC(=O)NCCNC(=O)CN1C(=O)Cc2c([nH]c3ccc(Br)cc23)-c2ccc(Cl)cc21 [Compound 29] |  |  |  | % TryS inhibition at 30 µM, LiTryS [1]: 36.7 ± 5.9%
